Experiment [1] can be described thus: Inhibition of recombinant mouse N-terminal FLAG-tagged Notch1 (1704 to 2531 residues) expressed in human LS174T cells assessed as reduction in doxycycline-induced NICD expression after 12 hrs by Bright-Glo luciferase reporter gene assay. The experiment is classed as cell-based. The essentials:
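LS174T Notch cells seeded 2 × 10^4 cells/well, 12 h at 37 °C. Dox 50 ng/mL for 12 h, then Dox-free medium with samples for 12 h at 37 °C in 0.1% DMSO. Luciferase read with Bright-Glo. Viability measured in parallel by fluorometric microculture cytotoxicity assay. SD, n = 3.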
Background: A reporter such as luciferase makes a cellular process visible.

Experiment [2] has as its target Gamma-secretase (Homo sapiens) (UniProt Q96BI3+Q9NZ42+Q8WW43+P49768+Q92542+P49810). Put plainly: Effect on gamma-secretase activity in human LS174T cells harboring mouse N-terminal FLAG-tagged Notch1 (1704 to 2531 residues) after 12 hrs by Western blot analysis. The format is cell-based. On the technique in general: In western blotting, separated proteins are transferred to a membrane and probed.

For experiment [3], the target named is Neurogenic locus notch homolog protein 1 (Mus musculus) (UniProt Q01705). The experiment in a line: Inhibition of Notch1 in mouse MEB5 cells assessed as reduction in NICD expression at 1 uM after 24 hrs by Western blot analysis. The experiment is classed as cell-based. The method in brief:
(§1)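 MEB5 mouse neural stem cells dissociated and seeded on poly-L-lysine and fibronectin/laminin-coated 6 cm dishes in proliferation medium for 12 h. Washed with NeuroCult basal medium, then compound given in differentiation medium for 24 h. Lysates analysed by Western blot (SDS-PAGE, PVDF, ECL); γ-secretase antibody sampler kit used for γ-secretase components.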

Experiment [4] deals with MEB5. Put plainly: Induction of neuronal differentiation in mouse MEB5 cells assessed as reduction in astrocytes at 1 uM after 4 days by GFAP staining based immunofluorescence analysis. The experiment is classed as functional, cell-based.
For experiment [5], the system named is MEB5. Put plainly: Inhibition of Wnt signaling in mouse MEB5 cells assessed as reduction in beta-catenin level up to 1 uM after 12 to 24 hrs by Western blot analysis. The experiment is classed as cell-based.
Experiment [6] relates to MEB5. Put plainly: Effect on gamma-secretase activity in mouse MEB5 cells assessed as PEN2 expression at 1 uM after 24 hrs by Western blot analysis. The experiment is classed as cell-based. The essentials:
as §1

The target in experiment [7] is Neurogenic locus notch homolog protein 1 (Homo sapiens) (UniProt P46531). Put plainly: Inhibition of doxycycline-induced recombinant mouse N-terminal FLAG-tagged Notch1 (1704 to 2531 residues) activation expressed in human LS174T cells assessed as reduction in Hes5 level at 0.1 to 1 uM after 12 hrs by Western blot analysis. The format is cell-based. The method in brief: (§2)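 LS174T Notch cells (Tet-On LS174T, N-terminally FLAG-tagged mouse Notch1(1704-2531), stable 12×RBP-J luciferase reporter) seeded 1 × 10^6 cells per 6 cm dish for 12 h at 37 °C. Dox 50 ng/mL for 12 h, then fresh medium with compound for 12 h. Whole-cell lysates, SDS-PAGE, PVDF, ECL detection. Anti-Flag used for the Notch1 fragment; β-actin internal control.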

For experiment [8], the system named is MEB5. The experiment in a line: Induction of neuronal differentiation in mouse MEB5 cells assessed as neurite length at 1 uM after 4 days by Tuj1 staining based immunofluorescence analysis (reference value: 14.3 micrometer). The experiment is classed as functional.
The target in experiment [9] is Neurogenic locus notch homolog protein 1 (Mus musculus) (UniProt Q01705). The experiment in a line: Inhibition of Notch1 in mouse MEB5 cells assessed as reduction in Hes5 expression at 1 uM after 24 hrs by Western blot analysis. The experiment is classed as cell-based. The essentials:
as §1

Experiment [10] relates to MEB5. Put plainly: Effect on gamma-secretase activity in mouse MEB5 cells assessed as PS1 expression at 1 uM after 24 hrs by Western blot analysis. The experiment is classed as cell-based. The essentials: as §1
Experiment [11] relates to MEB5. Put plainly: Effect on gamma-secretase activity in mouse MEB5 cells assessed as nicastrin expression at 1 uM after 24 hrs by Western blot analysis. The experiment is classed as cell-based. The method in brief: as §1
Experiment [12] deals with Neurogenic locus notch homolog protein 1 (Mus musculus) (UniProt Q01705). Put plainly: Inhibition of Notch1 in mouse MEB5 cells assessed as reduction in Hes1 expression at 1 uM after 24 hrs by Western blot analysis. The format is cell-based. The essentials:
as §1

The target is the same in experiment [13]. Put plainly: Inhibition of Notch1 in mouse MEB5 cells assessed as reduction in NICD expression at 1 uM after 24 hrs in presence of proteasome inhibitor MG132 by Western blot analysis. The format is cell-based.
The subject of experiment [14] is MEB5. The experiment in a line: Induction of neuronal differentiation in mouse MEB5 cells assessed as increase in neurite extension length at 1 uM after 4 days by Tuj1 staining based immunofluorescence analysis relative to control. The format is functional.
The subject of experiment [15] is MEB5. Put plainly: Effect on gamma-secretase activity in mouse MEB5 cells assessed as PS2 expression at 1 uM after 24 hrs by Western blot analysis. The experiment is classed as cell-based. The method in brief:
as §1

In experiment [16] the target is Neurogenic locus notch homolog protein 1 (Homo sapiens) (UniProt P46531). Put plainly: Inhibition of doxycycline-induced recombinant mouse N-terminal FLAG-tagged Notch1 (1704 to 2531 residues) activation expressed in human LS174T cells assessed as reduction in Hes1 level at 0.1 to 1 uM after 12 hrs by Western blot analysis. The format is cell-based. The method in brief: as §2

Experiment [17] concerns MEB5. The experiment in a line: Induction of neuronal differentiation in mouse MEB5 cells assessed as number of neurons at 1 uM after 4 days by Tuj1 staining based immunofluorescence analysis (reference value: 13.3 %). The experiment is classed as functional.
Experiment [18] deals with LS174T. The experiment in a line: Effect on Notch1 (1704 to 2531 residues) expression in human LS174T cells at 0.001 to 10 uM after 12 hrs by Western blot analysis. The experiment is classed as functional, cell-based. The method in brief:
as §2

Experiment [19] concerns MEB5. Put plainly: Induction of neuronal differentiation in mouse MEB5 cells assessed as number of neurons at 10 uM after 4 days by Tuj1 staining based immunofluorescence analysis (reference value: 13.3 %). The experiment is classed as functional. The method in brief:
(§3)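 MEB5 mouse neurospheres were chemically dissociated and seeded at 2 × 10^6 cells/well on coverslips coated with poly-L-lysine and fibronectin/laminin. After 12 h in proliferation medium, cells were washed with NeuroCult basal medium and treated for 4 days in differentiation medium. They were then fixed in 4% paraformaldehyde and immunostained for Tuj-1 (neurons) and GFAP (astrocytes), with TO-PRO-3 nuclear counterstain. Confocal imaging used four fields per well and three wells per condition, covering over 4000 cells and 670 neurites per sample.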

For experiment [20], the system named is MEB5. The experiment in a line: Induction of neuronal differentiation in mouse MEB5 cells assessed as reduction in astrocytes at 10 uM after 4 days by GFAP staining based immunofluorescence analysis. The format is functional, cell-based. The method in brief:
as §3

Experiment [21] addresses Neurogenic locus notch homolog protein 1 (Mus musculus) (UniProt Q01705). The experiment in a line: Inhibition of recombinant mouse Notch1-RAMIC expressed in MEB5 cells assessed as reduction in doxycycline-induced NICD expression at 10 uM after 12 hrs by Western blot analysis. The format is cell-based. The method in brief: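 Dissociated MEB5 cells were seeded at 2 × 10^6 cells/well in 6 cm dishes coated with poly-L-lysine and fibronectin/laminin. After 12 h in proliferation medium, cells were washed with serum-free NeuroCult basal medium and treated in differentiation medium with 10 μM for 12 h. Whole-cell lysates were run on SDS-PAGE and immunoblotted for NICD, with ECL detection.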

For experiment [22] the target is unchanged. The experiment in a line: Inhibition of recombinant mouse Notch1-RAMIC expressed in MEB5 cells harboring TP1 assessed as luciferase activity at 10 uM after 12 hrs by Dual-Glo luciferase assay (reference value: 0.258). The format is cell-based.
Experiment [23] relates to MEB5. Put plainly: Induction of neuronal differentiation in mouse MEB5 cells assessed as neurite length at 10 uM after 4 days by Tuj1 staining based immunofluorescence analysis (reference value: 14.3 micrometer). The experiment is classed as functional. The method in brief:
as §3

Experiment [24] has as its system MEB5. Put plainly: Induction of neuronal differentiation in mouse MEB5 cells assessed as increase in neurite extension length at 10 uM after 4 days by Tuj1 staining based immunofluorescence analysis relative to control. The format is functional. The essentials:
as §3

Activity calls are given as the source filed them. No cut-off for these calls is given here.

Sequence of Neurogenic locus notch homolog protein 1 (Mus musculus) (Q01705 whole entry): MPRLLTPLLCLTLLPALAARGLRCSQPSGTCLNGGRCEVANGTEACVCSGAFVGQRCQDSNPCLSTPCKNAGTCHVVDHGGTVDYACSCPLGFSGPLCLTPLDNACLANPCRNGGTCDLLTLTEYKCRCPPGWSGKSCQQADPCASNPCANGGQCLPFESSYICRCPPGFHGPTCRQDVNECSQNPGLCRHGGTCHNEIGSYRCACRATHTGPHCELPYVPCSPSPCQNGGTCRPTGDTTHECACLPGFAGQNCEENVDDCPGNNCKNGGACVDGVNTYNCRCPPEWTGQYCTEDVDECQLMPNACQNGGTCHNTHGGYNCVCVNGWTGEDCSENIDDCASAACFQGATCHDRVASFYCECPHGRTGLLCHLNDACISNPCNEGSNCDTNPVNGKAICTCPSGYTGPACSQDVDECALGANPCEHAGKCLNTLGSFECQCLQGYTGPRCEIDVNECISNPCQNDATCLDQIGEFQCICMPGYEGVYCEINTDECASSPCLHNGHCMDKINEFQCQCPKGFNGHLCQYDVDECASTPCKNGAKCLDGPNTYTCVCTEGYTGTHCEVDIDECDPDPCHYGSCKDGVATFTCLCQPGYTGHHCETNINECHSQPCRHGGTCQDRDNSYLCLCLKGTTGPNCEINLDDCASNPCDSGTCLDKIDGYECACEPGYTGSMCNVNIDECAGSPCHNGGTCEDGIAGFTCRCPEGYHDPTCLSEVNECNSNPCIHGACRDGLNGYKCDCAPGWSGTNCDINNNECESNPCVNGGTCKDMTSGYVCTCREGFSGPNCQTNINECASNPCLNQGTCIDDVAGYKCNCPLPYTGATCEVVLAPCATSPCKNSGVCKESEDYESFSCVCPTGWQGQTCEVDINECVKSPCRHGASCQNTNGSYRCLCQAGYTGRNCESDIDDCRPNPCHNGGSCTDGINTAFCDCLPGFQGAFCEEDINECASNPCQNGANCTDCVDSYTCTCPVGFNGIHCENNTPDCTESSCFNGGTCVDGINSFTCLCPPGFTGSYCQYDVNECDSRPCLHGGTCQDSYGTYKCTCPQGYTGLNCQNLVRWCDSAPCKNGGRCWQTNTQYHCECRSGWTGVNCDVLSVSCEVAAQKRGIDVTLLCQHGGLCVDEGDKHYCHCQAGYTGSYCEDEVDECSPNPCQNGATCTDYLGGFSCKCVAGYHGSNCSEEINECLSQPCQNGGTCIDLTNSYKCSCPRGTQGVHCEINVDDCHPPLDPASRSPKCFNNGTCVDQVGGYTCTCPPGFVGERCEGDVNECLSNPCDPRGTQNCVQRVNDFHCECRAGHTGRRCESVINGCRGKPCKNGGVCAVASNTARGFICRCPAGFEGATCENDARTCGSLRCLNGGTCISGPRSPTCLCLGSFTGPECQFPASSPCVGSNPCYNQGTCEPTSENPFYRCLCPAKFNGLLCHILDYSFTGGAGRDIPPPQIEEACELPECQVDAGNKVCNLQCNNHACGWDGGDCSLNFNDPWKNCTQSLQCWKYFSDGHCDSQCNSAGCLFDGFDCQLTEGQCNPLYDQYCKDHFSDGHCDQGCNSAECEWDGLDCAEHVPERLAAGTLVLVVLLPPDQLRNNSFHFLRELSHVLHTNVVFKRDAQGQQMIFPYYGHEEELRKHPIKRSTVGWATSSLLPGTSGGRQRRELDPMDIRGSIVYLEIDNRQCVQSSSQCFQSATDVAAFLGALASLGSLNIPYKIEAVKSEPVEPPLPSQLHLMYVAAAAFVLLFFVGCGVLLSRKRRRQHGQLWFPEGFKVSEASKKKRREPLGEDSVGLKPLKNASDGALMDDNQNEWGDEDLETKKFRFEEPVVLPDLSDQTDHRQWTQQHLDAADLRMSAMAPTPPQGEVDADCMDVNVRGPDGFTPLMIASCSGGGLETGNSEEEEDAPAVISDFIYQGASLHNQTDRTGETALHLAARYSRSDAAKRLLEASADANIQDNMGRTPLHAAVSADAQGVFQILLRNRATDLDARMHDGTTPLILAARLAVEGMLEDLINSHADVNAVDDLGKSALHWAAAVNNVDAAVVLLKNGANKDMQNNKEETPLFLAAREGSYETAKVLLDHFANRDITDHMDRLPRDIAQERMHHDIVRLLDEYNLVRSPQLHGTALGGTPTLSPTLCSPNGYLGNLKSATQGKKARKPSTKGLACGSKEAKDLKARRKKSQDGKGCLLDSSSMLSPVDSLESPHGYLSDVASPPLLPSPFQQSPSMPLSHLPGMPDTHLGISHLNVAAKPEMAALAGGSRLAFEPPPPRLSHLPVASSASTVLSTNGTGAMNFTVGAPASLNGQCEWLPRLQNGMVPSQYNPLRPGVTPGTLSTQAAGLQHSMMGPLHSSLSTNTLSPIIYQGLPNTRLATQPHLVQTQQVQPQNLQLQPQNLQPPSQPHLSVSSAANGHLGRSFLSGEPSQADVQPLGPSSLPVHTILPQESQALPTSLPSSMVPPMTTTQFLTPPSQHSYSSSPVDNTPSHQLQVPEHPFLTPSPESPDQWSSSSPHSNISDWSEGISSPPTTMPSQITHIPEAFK
Sequence of Neurogenic locus notch homolog protein 1 (Homo sapiens) (P46531 whole entry, the tested form may be a part): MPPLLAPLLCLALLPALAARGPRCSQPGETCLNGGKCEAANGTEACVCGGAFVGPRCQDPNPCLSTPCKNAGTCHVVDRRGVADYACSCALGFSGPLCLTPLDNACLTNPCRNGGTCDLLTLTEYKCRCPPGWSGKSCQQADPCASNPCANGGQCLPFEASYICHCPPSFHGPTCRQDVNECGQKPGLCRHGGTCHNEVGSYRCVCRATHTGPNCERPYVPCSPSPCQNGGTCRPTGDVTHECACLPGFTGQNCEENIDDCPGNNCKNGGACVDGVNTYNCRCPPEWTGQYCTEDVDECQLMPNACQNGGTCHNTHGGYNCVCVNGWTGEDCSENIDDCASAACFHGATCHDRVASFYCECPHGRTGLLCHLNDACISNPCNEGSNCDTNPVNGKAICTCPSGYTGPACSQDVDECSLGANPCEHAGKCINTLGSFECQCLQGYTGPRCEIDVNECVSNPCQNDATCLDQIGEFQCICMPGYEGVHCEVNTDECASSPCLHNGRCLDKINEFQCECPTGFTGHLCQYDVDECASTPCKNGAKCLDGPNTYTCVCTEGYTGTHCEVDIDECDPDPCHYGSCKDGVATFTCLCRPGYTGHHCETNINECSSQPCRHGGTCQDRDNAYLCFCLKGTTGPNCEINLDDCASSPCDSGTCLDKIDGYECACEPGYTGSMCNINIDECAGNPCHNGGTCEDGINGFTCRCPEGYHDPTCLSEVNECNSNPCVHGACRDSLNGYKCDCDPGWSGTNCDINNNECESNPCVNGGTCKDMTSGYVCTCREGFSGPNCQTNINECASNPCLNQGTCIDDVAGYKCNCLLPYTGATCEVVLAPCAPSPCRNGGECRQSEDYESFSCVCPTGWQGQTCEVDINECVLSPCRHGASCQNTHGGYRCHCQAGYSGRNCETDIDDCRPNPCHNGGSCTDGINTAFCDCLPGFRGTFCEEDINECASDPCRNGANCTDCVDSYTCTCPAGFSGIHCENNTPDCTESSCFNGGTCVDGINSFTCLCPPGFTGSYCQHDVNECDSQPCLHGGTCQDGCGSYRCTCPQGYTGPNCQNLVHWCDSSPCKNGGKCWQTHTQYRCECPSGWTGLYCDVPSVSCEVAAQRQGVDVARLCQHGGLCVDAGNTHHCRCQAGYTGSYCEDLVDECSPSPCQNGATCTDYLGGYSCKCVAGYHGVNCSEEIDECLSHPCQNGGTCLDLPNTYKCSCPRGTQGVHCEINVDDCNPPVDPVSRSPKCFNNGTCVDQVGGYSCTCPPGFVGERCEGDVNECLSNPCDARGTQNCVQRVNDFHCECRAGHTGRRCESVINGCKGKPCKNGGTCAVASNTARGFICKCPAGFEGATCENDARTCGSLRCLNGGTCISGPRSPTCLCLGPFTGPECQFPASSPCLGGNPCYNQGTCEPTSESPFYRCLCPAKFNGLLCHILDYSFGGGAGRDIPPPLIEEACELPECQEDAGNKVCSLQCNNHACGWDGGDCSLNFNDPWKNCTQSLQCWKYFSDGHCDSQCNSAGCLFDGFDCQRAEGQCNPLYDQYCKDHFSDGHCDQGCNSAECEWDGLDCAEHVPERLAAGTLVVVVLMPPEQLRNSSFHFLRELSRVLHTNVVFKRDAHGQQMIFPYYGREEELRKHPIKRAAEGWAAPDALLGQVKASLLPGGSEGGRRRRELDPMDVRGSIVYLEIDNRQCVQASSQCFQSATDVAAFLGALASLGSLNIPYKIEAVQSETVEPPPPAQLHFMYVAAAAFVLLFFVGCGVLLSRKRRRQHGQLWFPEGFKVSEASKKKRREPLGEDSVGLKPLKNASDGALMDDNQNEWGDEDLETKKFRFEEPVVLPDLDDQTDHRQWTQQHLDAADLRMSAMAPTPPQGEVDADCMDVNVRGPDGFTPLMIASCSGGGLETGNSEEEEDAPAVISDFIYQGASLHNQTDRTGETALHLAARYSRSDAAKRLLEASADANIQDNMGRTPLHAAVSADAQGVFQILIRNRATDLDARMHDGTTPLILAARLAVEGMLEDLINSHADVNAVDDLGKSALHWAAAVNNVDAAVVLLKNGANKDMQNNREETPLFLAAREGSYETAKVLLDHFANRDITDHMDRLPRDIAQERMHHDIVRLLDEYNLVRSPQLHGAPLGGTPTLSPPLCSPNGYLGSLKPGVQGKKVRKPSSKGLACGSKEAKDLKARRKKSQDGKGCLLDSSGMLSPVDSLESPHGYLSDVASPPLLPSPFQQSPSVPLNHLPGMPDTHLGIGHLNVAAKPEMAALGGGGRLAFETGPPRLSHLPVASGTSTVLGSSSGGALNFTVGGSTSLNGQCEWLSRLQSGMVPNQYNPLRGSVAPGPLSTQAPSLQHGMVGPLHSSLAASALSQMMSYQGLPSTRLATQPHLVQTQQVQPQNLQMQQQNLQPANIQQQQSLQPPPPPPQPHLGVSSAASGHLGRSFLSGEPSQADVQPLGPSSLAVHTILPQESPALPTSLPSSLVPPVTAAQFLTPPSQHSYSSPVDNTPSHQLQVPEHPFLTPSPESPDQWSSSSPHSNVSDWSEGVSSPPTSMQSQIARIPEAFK

In the case of `C[C@@H]1CC(=O)[C@]2(O)O[C@@H]3C[C@@]4(C=O)[C@@H](CC[C@@H]5[C@@H]4CC[C@]4(C)[C@@H](C6=CC(=O)OC6)CC[C@]54O)C[C@H]3O[C@@H]2O1`, in experiment [1], the inhibition result was “Dose-dependent effect”.

Regarding `C[C@@H]1C[C@@]2(N=CCS2)[C@]2(O)O[C@@H]3C[C@@]4(C=O)[C@@H](CC[C@@H]5[C@@H]4CC[C@]4(C)[C@@H](C6=CC(=O)OC6)[C@H](O)C[C@]54O)C[C@H]3O[C@@H]2O1`, the inhibition entry in [1] was “Dose-dependent effect”.

As for `COC(=O)[C@@]1(O)C[C@@H](C)O[C@H]1O[C@@H]1C[C@@H]2CC[C@@H]3[C@H](CC[C@]4(C)[C@@H](C5=CC(=O)OC5)[C@H](O)C[C@]34O)[C@@]2(C=O)C[C@H]1O`, in experiment [1], the inhibition entry was “Dose-dependent effect”.

As to `C[C@@H]1C[C@@]2(NC(=O)CS2)[C@]2(O)O[C@@H]3C[C@@]4(C=O)[C@@H](CC[C@@H]5[C@@H]4CC[C@]4(C)[C@@H](C6=CC(=O)OC6)CC[C@]54O)C[C@H]3O[C@@H]2O1`, the inhibition entry in experiment [1] was “Dose-dependent effect”.

In the case of `C[C@@H]1C[C@H](O)[C@]2(O)O[C@@H]3C[C@@]4(C=O)[C@@H](CC[C@@H]5[C@@H]4CC[C@]4(C)[C@@H](C6=CC(=O)OC6)CC[C@]54O)C[C@H]3O[C@@H]2O1`, in [2], the outcome was inactive. The inhibition entry in experiment [1] was “Dose-dependent effect”.

On to `C[C@@H]1C[C@@]2(N=CCS2)[C@]2(O)O[C@@H]3C[C@@]4(C=O)[C@@H](CC[C@@H]5[C@@H]4CC[C@]4(C)[C@@H](C6=CC(=O)OC6)CC[C@]54O)C[C@H]3O[C@@H]2O1` [USCHARIN], for which the inhibition entry in [3], in experiment [7], in experiment [9], in experiment [12] and in [16] was “Active” each time. The result in experiment [4] was Active. Moreover, the inhibition result in experiment [5] and in experiment [13] was “inactive” throughout. In addition, the outcome in experiment [6], in experiment [10], in [2], in [11], in experiment [15] and in experiment [18] was inactive. Further, the Activity in experiment [8] is listed as 19.5 um; in experiment [14], 36%; in experiment [17], 20.8%. Further, in experiment [1], the inhibition entry is “Dose-dependent effect”.

Turning to `C[C@@H]1C[C@@]2(NCCS2)[C@]2(O)O[C@@H]3C[C@@]4(C=O)[C@@H](CC[C@@H]5[C@@H]4CC[C@]4(C)[C@@H](C6=CC(=O)OC6)CC[C@]54O)C[C@H]3O[C@@H]2O1`, in experiment [1], the inhibition result is “Dose-dependent effect”.

`CC(=O)O[C@H]1C[C@@H](C)O[C@H]2O[C@@H]3C[C@@H]4CC[C@@H]5[C@H](CC[C@]6(C)[C@@H](C7=CC(=O)OC7)CC[C@]56O)[C@@]4(C=O)C[C@H]3O[C@]21O`: the result in experiment [2] was inactive. The inhibition result in experiment [1] was “Dose-dependent effect”.

As to `C[C@H](NC(=O)Cc1cc(F)cc(F)c1)C(=O)N[C@H](C(=O)OC(C)(C)C)c1ccccc1`, the Activity in [19] was 19.7%; in experiment [22], 0.004; in experiment [23] it was 20.5 um; in [24] it was 43%. The outcome in experiment [20] was Active. Further, the inhibition result in [7], in experiment [21] and in [16] was “Active” each time.
